Among the data in ChEMBL document CHEMBL1687912, “Sugar-based enantiomeric and conformationally constrained pyrrolo[2,1-c][1,4]-benzodiazepines as potential GABAA ligands” (J Med Chem, 2011) are Activity values, retold here.

The species entered for this assay is Rattus norvegicus. As to the kind of experiment: Displacement of [3H]flunitrazepam from GABAA receptor in rat cortical membrane assessed as [3H]flunitrazepam binding at 100 uM after 90 mins by scintillation counting. Type of assay: cell membranes. The procedure, abridged:
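Rat frontal cortex membranes (sucrose homogenate, ultracentrifuged pellets in 50 mM Tris-HCl pH 7.4), 0.3 mg protein per tube, incubated 90 min at 4 °C with 1 nM [3H]flunitrazepam ± 100 μM test compound (final; benzyl-sugar analogues from ethanol stock). Nonspecific binding with 100 μM flumazenil. Rapid GF/B filtration, ice-cold buffer washes, scintillation counting; expressed as % specific binding; three independent experiments in triplicate.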
On the technique in general: Loss of bound radioactivity is the signal in a displacement assay; it reports binding, not function.

Regarding `O=C1Nc2ccccc2C(=O)N2C[C@@]3(C[C@@H]12)O[C@@H](CO)[C@H](O)[C@H]3O`, the Activity stood at 110%. The figure for `CN1C(=O)[C@H]2C[C@@]3(CN2C(=O)c2ccccc21)O[C@H](COCc1ccccc1)[C@@H](OCc1ccccc1)[C@@H]3OCc1ccccc1` is 96.4%. In the case of `O=C1Nc2ccccc2C(=O)N2CCC[C@@H]12`, the Activity is 95.5%. As for `CN1C(=O)[C@H]2C[C@@]3(CN2C(=O)c2ccccc21)O[C@H](CO)[C@@H](O)[C@@H]3O`, the Activity turned out to be 93%.

For the compound `O=C1Nc2ccccc2C(=O)N2C[C@]3(C[C@H]12)O[C@H](COCc1ccccc1)[C@@H](OCc1ccccc1)[C@@H]3OCc1ccccc1`, the Activity came out at 112%.

With `CN1C(=O)[C@H]2C[C@@]3(CN2C(=O)c2cc(Cl)ccc21)O[C@H](CO)[C@@H](O)[C@@H]3O`, the Activity turned out to be 73.7%. In the case of `CN1C(=O)[C@H]2C[C@@]3(CN2C(=O)c2cc(Br)ccc21)O[C@H](CO)[C@@H](O)[C@@H]3O` it was 84.2%; in that of `CN1C(=O)[C@H]2CCCN2C(=O)c2cc([N+](=O)[O-])ccc21`, 80.2%; in that of `CN1C(=O)[C@@H]2C[C@]3(CN2C(=O)c2cc(Cl)ccc21)O[C@@H](COCc1ccccc1)[C@H](OCc1ccccc1)[C@H]3OCc1ccccc1`, 82.3%. For `CN1C(=O)[C@@H]2CCCN2C(=O)c2cc([N+](=O)[O-])ccc21`, the Activity was 63.4%. In the case of `O=C1Nc2ccc([N+](=O)[O-])cc2C(=O)N2C[C@]3(C[C@H]12)O[C@H](COCc1ccccc1)[C@@H](OCc1ccccc1)[C@@H]3OCc1ccccc1` it was 101%; in that of `O=C1Nc2ccccc2C(=O)N2CCC[C@H]12`, 97%. Turning to `Nc1ccc2c(c1)C(=O)N1C[C@@]3(C[C@H]1C(=O)N2)O[C@@H](CO)[C@H](O)[C@H]3O`, the Activity was determined as 73.9%. With `CN1C(=O)[C@@H]2C[C@]3(CN2C(=O)c2cc(N)ccc21)O[C@@H](CO)[C@H](O)[C@H]3O`, the Activity came to 83.5%. The figure for `CN1C(=O)[C@@H]2C[C@]3(CN2C(=O)c2ccccc21)O[C@@H](CO)[C@H](O)[C@H]3O` is 112%; for `CN1C(=O)[C@@H]2C[C@]3(CN2C(=O)c2ccccc21)O[C@@H](COCc1ccccc1)[C@H](OCc1ccccc1)[C@H]3OCc1ccccc1` it is 106%; for `CN1C(=O)[C@H]2C[C@@]3(CN2C(=O)c2cc(Br)ccc21)O[C@H](COCc1ccccc1)[C@@H](OCc1ccccc1)[C@@H]3OCc1ccccc1` it is 111%. In the case of `CN1C(=O)[C@@H]2C[C@]3(CN2C(=O)c2cc(Br)ccc21)O[C@@H](CO)[C@H](O)[C@H]3O` it was 82.2%. Regarding `O=C1Nc2ccc([N+](=O)[O-])cc2C(=O)N2C[C@@]3(C[C@@H]12)O[C@@H](COCc1ccccc1)[C@H](OCc1ccccc1)[C@H]3OCc1ccccc1`, the Activity amounted to 69.6%. Regarding `CN1C(=O)[C@H]2C[C@@]3(CN2C(=O)c2cc(N)ccc21)O[C@H](CO)[C@@H](O)[C@@H]3O`, the Activity stood at 70.6%.

For `CN1C(=O)[C@@H]2C[C@]3(CN2C(=O)c2cc(Br)ccc21)O[C@@H](COCc1ccccc1)[C@H](OCc1ccccc1)[C@H]3OCc1ccccc1`, the Activity turned out to be 93.2%. The figure for `Nc1ccc2c(c1)C(=O)N1C[C@]3(C[C@@H]1C(=O)N2)O[C@H](CO)[C@@H](O)[C@@H]3O` is 80.2%; for `CN1C(=O)[C@H]2C[C@@]3(CN2C(=O)c2cc(Cl)ccc21)O[C@H](COCc1ccccc1)[C@@H](OCc1ccccc1)[C@@H]3OCc1ccccc1` it is 92.9%. In the case of `CN1C(=O)[C@@H]2C[C@]3(CN2C(=O)c2cc([N+](=O)[O-])ccc21)O[C@@H](COCc1ccccc1)[C@H](OCc1ccccc1)[C@H]3OCc1ccccc1` it was 82.8%.

Consider `CN1C(=O)[C@H]2C[C@@]3(CN2C(=O)c2cc([N+](=O)[O-])ccc21)O[C@H](COCc1ccccc1)[C@@H](OCc1ccccc1)[C@@H]3OCc1ccccc1`, for which the Activity amounted to 74.9%. In the case of `O=C1Nc2ccccc2C(=O)N2C[C@@]3(C[C@@H]12)O[C@@H](COCc1ccccc1)[C@H](OCc1ccccc1)[C@H]3OCc1ccccc1` it was 96.3%. Turning to `CN1C(=O)[C@@H]2C[C@]3(CN2C(=O)c2cc(Cl)ccc21)O[C@@H](CO)[C@H](O)[C@H]3O`, the Activity amounted to 77%.

Turning to `O=C1Nc2ccccc2C(=O)N2C[C@]3(C[C@H]12)O[C@H](CO)[C@@H](O)[C@@H]3O`, the Activity was found to be 78.2%.
